Reference: publication PMC5573908 (Diabetes, Obesity & Metabolism, 2017)

How the values were obtained:
subjects with obesity = test: Safety and tolerability; format: in vivo, human
Summary of the method: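 Safety was followed through both 12-week periods of randomised crossover s.c. weekly dosing (0.25, 0.5, then 1.0 mg, 4 weeks each) versus matching placebo. Assessments were adverse events, hypoglycaemic events and blood pressure.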

[1] = Multiple-dose pharmacokinetics of semaglutide; format: in vivo, human
Summary of the method: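 Test compound (1.34 mg/mL) was given s.c. once weekly at 0.25 mg for 4 weeks, 0.5 mg for 4 weeks, then 1.0 mg for 4 weeks. Steady-state trough concentrations were taken after 4, 8 and 12 weeks. After a further clinic 1.0 mg dose, steady-state parameters were derived from 0–168 h concentration-time curves.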

[2] = 12 weeks, once-weekly s.c. escalated to 1.0 mg

Mean trough value (CV) ([1]; 0.25 mg s.c. once-weekly, after 4 weeks of treatment): 4.64 (32.5) nmol/L | Mean trough value (CV) ([1]; 0.5 mg s.c. once-weekly, after 8 weeks of treatment): 10.25 (23.3) nmol/L | Mean trough value (CV) ([1]; 1.0 mg s.c. once-weekly, after 12 weeks of treatment): 19.73 (21.9) nmol/L
Structure (SMILES): CC[C@H](C)[C@H](NC(=O)[C@H](Cc1ccccc1)NC(=O)[C@H](CCC(=O)O)NC(=O)[C@H](CCCCNC(=O)COCCOCCNC(=O)COCCOCCNC(=O)CC[C@H](NC(=O)CCCCCCCCCCCCCCCCC(=O)O)C(=O)O)NC(=O)[C@H](C)NC(=O)[C@H](C)NC(=O)[C@H](CCC(N)=O)NC(=O)CNC(=O)[C@H](CCC(=O)O)NC(=O)[C@H](CC(C)C)NC(=O)[C@H](Cc1ccc(O)cc1)NC(=O)[C@H](CO)NC(=O)[C@H](CO)NC(=O)[C@@H](NC(=O)[C@H](CC(=O)O)NC(=O)[C@H](CO)NC(=O)[C@@H](NC(=O)[C@H](Cc1ccccc1)NC(=O)[C@@H](NC(=O)CNC(=O)[C@H](CCC(=O)O)NC(=O)C(C)(C)NC(=O)[C@@H](N)Cc1cnc[nH]1)[C@@H](C)O)[C@@H](C)O)C(C)C)C(=O)N[C@@H](C)C(=O)N[C@@H](Cc1c[nH]c2ccccc12)C(=O)N[C@@H](CC(C)C)C(=O)N[C@H](C(=O)N[C@@H](CCCNC(=N)N)C(=O)NCC(=O)N[C@@H](CCCNC(=N)N)C(=O)NCC(=O)O)C(C)C [semaglutide]
Severe or blood glucose-confirmed symptomatic hypoglycaemic events (subjects with obesity; 12 weeks): No severe or blood glucose‐confirmed symptomatic hypoglycaemic events were reported | Serious AEs (subjects with obesity; [2]): no serious AEs were reported | Severity of AEs (subjects with obesity; [2]): mild or moderate | Observed mean changes from baseline in systolic and diastolic blood pressure (subjects with obesity; week 12, either treatment): ≤ 2 mm Hg
